Data as given in ChEMBL document CHEMBL1255289, “In vitro antifungal activities of isavuconazole (BAL4815), voriconazole, and fluconazole against 1,007 isolates of zygomycete, Candida, Aspergillus, Fusarium, and Scedosporium species” (2008).
≈ marks a conversion by molar mass, not a printed value.

Tests used:
[1] = tested on: Aspergillus terreus; assay: Antifungal activity against Aspergillus terreus isolates after 48 hrs by CLSI M38-A procedure based assay; type: functional
In short: (§1)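 Aspergillus isolates tested by CLSI M38-A broth microdilution at final 0.015–16 µg/ml and 35°C. Plates were read macroscopically at 48 h. The MIC was the lowest concentration producing complete inhibition of growth (MIC-0).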

[2] = tested on: Aspergillus fumigatus; assay: Antifungal activity against Aspergillus fumigatus isolates after 48 hrs by CLSI M38-A procedure based assay; type: functional; in short: as §1
[3] = tested on: Aspergillus flavus; assay: Antifungal activity against Aspergillus flavus isolates after 48 hrs by CLSI M38-A procedure based assay; type: functional; in short: as §1
[4] = tested on: Aspergillus niger; assay: Antifungal activity against Aspergillus niger isolates after 48 hrs by CLSI M38-A procedure based assay; type: functional; in short: as §1
[5] = tested on: Aspergillus sp.; assay: Antifungal activity against Aspergillus sp. isolates after 48 hrs by CLSI M38-A procedure based assay; type: functional; in short: as §1
[6] = tested on: Candida parapsilosis; assay: Antifungal activity against Candida parapsilosis isolates after 48 hrs by CLSI M27-A2 procedure based assay; type: functional
In short: (§2)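 Candida isolates tested by CLSI M27-A2 broth microdilution at final 0.015–16 µg/ml, or 0.125–128 µg/ml for the comparator azole. Incubation was at 35°C with a visual read at 48 h. MIC-2 was the lowest concentration giving a prominent turbidity drop, about 50% growth inhibition.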

[7] = tested on: Candida albicans; assay: Antifungal activity against Candida albicans isolates after 48 hrs by CLSI M27-A2 procedure based assay; type: functional; in short: as §2
[8] = tested on: Rhizopus; assay: Antifungal activity against Rhizopus isolates assessed as lowest compound concentration that produced complete inhibition of microbial growth after 24 hrs by CLSI M38-A procedure based assay; type: functional
In short: (§3)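 Zygomycete isolates subcultured on potato dextrose or Sabouraud agar, then tested by CLSI M38-A broth microdilution. Drugs were serially diluted in plates at final 0.015–16 µg/ml and incubated at 35°C. Plates were read by eye at 24 h. MIC-0 was the lowest concentration giving complete growth inhibition.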

[9] = tested on: Absidia; assay: Antifungal activity against Absidia isolates assessed as lowest compound concentration that produced complete inhibition of microbial growth after 24 hrs by CLSI M38-A procedure based assay; type: functional; in short: as §3
[10] = tested on: Syncephalastrum; assay: Antifungal activity against Syncephalastrum isolates assessed as lowest compound concentration that produced slight growth or approximately 25% of that of growth control after 24 hrs by CLSI M38-A procedure based assay; type: functional
In short: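 Clinical isolates were kept at –70°C as spore suspensions in sterile water and subcultured on potato dextrose or Sabouraud agar before testing. Broth microdilution used DMSO stocks in trays stored at –70°C, with final drug 0.015–16 µg/ml.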

[11] = tested on: Lomentospora prolificans; assay: Antifungal activity against Scedosporium prolificans isolates assessed as lowest compound concentration that produced slight growth or approximately 25% of that of growth control after 24 hrs by CLSI M38-A procedure based assay; type: functional
[12] = tested on: Nakaseomyces glabratus; assay: Antifungal activity against Candida glabrata isolates after 48 hrs by CLSI M27-A2 procedure based assay; type: functional; in short: as §2
[13] = tested on: Candida tropicalis; assay: Antifungal activity against Candida tropicalis isolates after 48 hrs by CLSI M27-A2 procedure based assay; type: functional; in short: as §2
[14] = tested on: Pichia kudriavzevii; assay: Antifungal activity against Candida krusei isolates after 48 hrs by CLSI M27-A2 procedure based assay; type: functional; in short: as §2
[15] = tested on: Aspergillus fumigatus; assay: Antifungal activity against Aspergillus fumigatus isolates by Etest; type: functional
In short: (§4)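 Etest on RPMI agar with 2% glucose, swab-inoculated with the microdilution spore or yeast suspension taken before its 50-fold dilution. Plates were incubated at 35°C and read at 48 h. The MIC was the ellipse–scale intercept, raised to the next twofold dilution step.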

[16] = tested on: Aspergillus niger; assay: Antifungal activity against Aspergillus niger isolates by Etest; type: functional; in short: as §4
[17] = tested on: Aspergillus terreus; assay: Antifungal activity against Aspergillus terreus isolates by Etest; type: functional; in short: as §4
[18] = tested on: Aspergillus sp.; assay: Antifungal activity against Aspergillus sp. isolates by Etest; type: functional; in short: as §4
[19] = tested on: Rhizopus; assay: Antifungal activity against Rhizopus isolates by Etest; type: functional
In short: (§5)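 Etest. The spore inoculum used for microdilution, taken before the 50-fold dilution, was swabbed onto RPMI agar with 2% glucose, strips applied, and plates held at 35°C and read at 24 h. The MIC was where the inhibition ellipse met the strip scale, rounded up to the next twofold dilution.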

[20] = tested on: Cunninghamella; assay: Antifungal activity against Cunninghamella isolates by Etest; type: functional; in short: as §5
[21] = tested on: Syncephalastrum; assay: Antifungal activity against Syncephalastrum isolates by Etest; type: functional; in short: as §5
[22] = tested on: Scedosporium apiospermum; assay: Antifungal activity against Scedosporium apiospermum isolates by Etest; type: functional; in short: as §4
[23] = tested on: Candida albicans; assay: Antifungal activity against Candida albicans isolates by Etest; type: functional; in short: as §4
[24] = tested on: Nakaseomyces glabratus; assay: Antifungal activity against Candida glabrata isolates by Etest; type: functional; in short: as §4
[25] = tested on: Candida tropicalis; assay: Antifungal activity against Candida tropicalis isolates by Etest; type: functional; in short: as §4
[26] = tested on: Pichia kudriavzevii; assay: Antifungal activity against Candida krusei isolates by Etest; type: functional; in short: as §4
[27] = tested on: Fusarium; assay: Antifungal activity against Fusarium sp. isolates assessed as lowest compound concentration that produced complete inhibition of microbial growth after 24 hrs by CLSI M38-A procedure based assay; type: functional
[28] = tested on: Fusarium; assay: Antifungal activity against Fusarium sp. isolates assessed as lowest compound concentration that produced complete inhibition of microbial growth by CLSI M38-A procedure based assay
[29] = Lodderomyces parapsilosis, 48 h

**Q.** What does the source list for `C[C@@H](c1nc(-c2ccc(C#N)cc2)cs1)[C@](O)(Cn1cncn1)c1cc(F)ccc1F` [ISAVUCONAZOLE]?
**A.** MFC50 [1]: 1 µg/mL (≈ 2.29 µM); MFC90 [1]: 1 µg/mL (≈ 2.29 µM); MFC ([1]; Aspergillus terreus, 48 h): 0.25 µg/mL (≈ 0.571 µM); MIC50 ([1]; Aspergillus terreus, 48 h): 1 µg/mL (≈ 2.29 µM); MIC90 ([1]; Aspergillus terreus, 48 h): 1 µg/mL (≈ 2.29 µM); MFC50 [2]: 1 µg/mL (≈ 2.29 µM); MFC90 [2]: 1 µg/mL (≈ 2.29 µM); MFC ([2]; Aspergillus fumigatus, 48 h): 0.125 µg/mL (≈ 0.286 µM); MIC50 ([2]; Aspergillus fumigatus, 48 h): 1 µg/mL (≈ 2.29 µM); MIC90 ([2]; Aspergillus fumigatus, 48 h): 1 µg/mL (≈ 2.29 µM); MFC50 [3]: 1 µg/mL (≈ 2.29 µM); MFC90 [3]: 1 µg/mL (≈ 2.29 µM); MFC ([3]; Aspergillus flavus, 48 h): 0.5 µg/mL (≈ 1.14 µM); MIC50 ([3]; Aspergillus flavus, 48 h): 1 µg/mL (≈ 2.29 µM); MIC90 ([3]; Aspergillus flavus, 48 h): 1 µg/mL (≈ 2.29 µM); MFC50 [4]: 1 µg/mL (≈ 2.29 µM); MFC90 [4]: 2 µg/mL (≈ 4.57 µM); MFC ([4]; Aspergillus niger, 48 h): 0.25 µg/mL (≈ 0.571 µM); MIC50 ([4]; Aspergillus niger, 48 h): 1 µg/mL (≈ 2.29 µM); MIC90 ([4]; Aspergillus niger, 48 h): 2 µg/mL (≈ 4.57 µM); MFC [5]: 0.25 µg/mL (≈ 0.571 µM); MIC [5]: 0.25 µg/mL (≈ 0.571 µM); MFC50 [6]: 4 µg/mL (≈ 9.14 µM); MFC90 [6]: 16 µg/mL (≈ 36.6 µM); MFC [6, 29]: 0.03 µg/mL (≈ 0.0686 µM); MIC [6, 29]: < 0.015 µg/mL; MIC50 [6, 29]: < 0.015 µg/mL; MIC90 [6, 29]: 0.03 µg/mL (≈ 0.0686 µM); MFC50 [7]: >16 µg/mL; MFC90 [7]: >16 µg/mL; MFC ([7]; Candida albicans, 48 h): 0.03 µg/mL (≈ 0.0686 µM); MIC50 ([7]; Candida albicans, 48 h): 0.03 µg/mL (≈ 0.0686 µM); MIC90 ([7]; Candida albicans, 48 h): < 0.015 µg/mL; MFC50 [8]: 4 µg/mL (≈ 9.14 µM); MFC90 [8]: >16 µg/mL; MFC ([8]; Rhizopus, 24 h): 1 µg/mL (≈ 2.29 µM); MIC ([8]; Rhizopus, 24 h): 1 µg/mL (≈ 2.29 µM); MIC50 ([8]; Rhizopus, 24 h): 1 µg/mL (≈ 2.29 µM); MIC90 ([8]; Rhizopus, 24 h): 16 µg/mL (≈ 36.6 µM); MFC [9]: 4 µg/mL (≈ 9.14 µM); MIC [9]: 1 µg/mL (≈ 2.29 µM); MIC [10]: 0.125 µg/mL (≈ 0.286 µM); MIC [11]: 4 µg/mL (≈ 9.14 µM); MFC50 [12]: 16 µg/mL (≈ 36.6 µM); MFC90 [12]: >16 µg/mL; MFC ([12]; Nakaseomyces glabratus, 48 h): 0.03 µg/mL (≈ 0.0686 µM); MIC50 ([12]; Nakaseomyces glabratus, 48 h): 0.25 µg/mL (≈ 0.571 µM); MIC90 ([12]; Nakaseomyces glabratus, 48 h): 1 µg/mL (≈ 2.29 µM); MFC50 [13]: >16 µg/mL; MFC90 [13]: >16 µg/mL; MFC ([13]; Candida tropicalis, 48 h): 2 µg/mL (≈ 4.57 µM); MIC ([13]; Candida tropicalis, 48 h): < 0.015 µg/mL; MIC50 ([13]; Candida tropicalis, 48 h): < 0.015 µg/mL; MIC90 ([13]; Candida tropicalis, 48 h): 0.06 µg/mL (≈ 0.137 µM); MFC [14]: 0.5 µg/mL (≈ 1.14 µM); MIC [14]: 0.125 µg/mL (≈ 0.286 µM); MIC [15]: 0.047 µg/mL (≈ 0.107 µM); MIC50 [15]: 0.25 µg/mL (≈ 0.571 µM); MIC90 [15]: 0.5 µg/mL (≈ 1.14 µM); MIC [16]: 0.094 µg/mL (≈ 0.215 µM); MIC50 [16]: 0.5 µg/mL (≈ 1.14 µM); MIC90 [16]: 0.75 µg/mL (≈ 1.71 µM); MIC50 [17]: 0.38 µg/mL (≈ 0.869 µM); MIC90 [17]: 0.5 µg/mL (≈ 1.14 µM); MIC [18]: 0.02 µg/mL (≈ 0.0457 µM); MIC50 [19]: 1 µg/mL (≈ 2.29 µM); MIC90 [19]: > 32 µg/mL; MIC [20]: 0.38 µg/mL (≈ 0.869 µM); MIC [21]: 0.25 µg/mL (≈ 0.571 µM); MIC [22]: > 32 µg/mL; MIC50 [23]: 0.004 µg/mL (≈ 0.00914 µM); MIC90 [23]: 0.015 µg/mL (≈ 0.0343 µM); MIC50 [24]: 0.094 µg/mL (≈ 0.215 µM); MIC90 [24]: 0.38 µg/mL (≈ 0.869 µM); MIC [25]: 0.003 µg/mL (≈ 0.00686 µM); MIC50 [25]: 0.015 µg/mL (≈ 0.0343 µM); MIC90 [25]: 0.125 µg/mL (≈ 0.286 µM); MIC [26]: 0.012 µg/mL (≈ 0.0274 µM); MFC50 [27]: >16 µg/mL; MFC ([27]; Fusarium, 24 h): 4 µg/mL (≈ 9.14 µM); MIC50 ([27]; Fusarium, 24 h): 16 µg/mL (≈ 36.6 µM); MIC90 ([27]; Fusarium, 24 h): > 16 µg/mL; MFC90 [28]: >16 µg/mL
